Assay outcomes: PubChem BioAssay, several laboratories
CCR6 antagonist: CCR6 receptor antagonists, primary screen, cell-based, CHO-K1, luminescence, beta-arrestin, uHTS. C-C chemokine receptor type 6 (Homo sapiens), P51684. CHO-K1 CCR6 PathHunter beta-arrestin, CCL20-stimulated. inhibition, % at 20 µM. 340,000 compounds, 0.49% hits;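 active = compounds whose inhibition of the agonist-driven luminescence signal at 20 µM reaches about 50%, limit read from the data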;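 note: cells stimulated with CCL20 at 14 nM final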
Target sequence (P51684 whole entry, looked up): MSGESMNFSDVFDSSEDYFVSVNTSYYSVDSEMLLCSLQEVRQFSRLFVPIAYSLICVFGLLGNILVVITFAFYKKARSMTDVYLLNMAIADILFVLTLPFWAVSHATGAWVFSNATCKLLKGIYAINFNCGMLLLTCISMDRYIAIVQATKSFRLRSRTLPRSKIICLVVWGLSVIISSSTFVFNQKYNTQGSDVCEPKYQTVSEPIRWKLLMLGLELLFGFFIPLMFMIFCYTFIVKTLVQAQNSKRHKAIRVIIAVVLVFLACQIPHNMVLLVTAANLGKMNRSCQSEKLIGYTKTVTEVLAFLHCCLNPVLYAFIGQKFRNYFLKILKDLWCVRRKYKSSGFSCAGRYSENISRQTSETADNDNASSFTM
APJ ag: agonists of human apelin receptor APJ, primary screen, CHO-K1 cells, PathHunter beta-arrestin, luminescence; 0% DMSO wells, 100% apelin; activation, % at 20 µM; 330,000 compounds, 0.11% hits;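 active = activation more than six SD over the plate average, tested at 20 µM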
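Assay system – PathHunter CHO-K1 APJ (AGTRL-1) beta-arrestin reporter cells · Compound – one dose, 20 µM compound, 1% DMSO · Timing – compound 90 min 25 °C, reagent 1 h · Measured by – luminescence from split beta-galactosidase complementation, Galacton Star/Emerald II substrate · Measure – beta-arrestin recruitment to APJ as agonist activity, luminescent signal · Benchmarks – DMSO vs Apelin-13 10 nM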
EBI2 antag: EBI2 receptor antagonists, beta-arrestin recruitment, primary screen, cell-based, luminescence, 7a,25-OHC stimulation, uHTS; 360,000 compounds, 0.81% hits; inhibition, % at 5 µM; 7a,25-OHC stimulated; AID 651636, 2012; in the data active = inhibition above about 38%;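 note: enzyme fragment complementation signal reports receptor beta-arrestin coupling in cells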
GAA850 FXN act: FXN promoter activators, primary screen, cell-based, luciferase luminescence, HEK293 lucGAA850 | HEK293 lucGAA850 FXN promoter luciferase reporter, 24 h; percent of 10 µM SAHA response | activation, % at 6 µM | 360,000 compounds, 0.56% hits | AID 540364, 2011;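 active = activation above the average of all compounds screened plus 3 SD, cutoff fixed separately per campaign, cut at about 7.5% in these data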
CXCR6 inh: CXCR6 receptor inhibitors, primary screen, cell-based, beta-arrestin, luminescence, CHO-K1 PathHunter, 1536-well; 360,000 compounds, 0.36% hits; AID 602244, 2012; inhibition, % at 20 µM; in the data active = inhibition above about 34%, passing the limit was not always enough;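 note: antagonist mode with CXCL16 agonist at 10 nM final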
APJ antag: antagonists of human apelin receptor APJ, primary screen, CHO-K1 cells, beta-arrestin complementation, luminescence | inhibition, % at 20 µM | 330,000 compounds, 0.32% hits;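 active = inhibition above about 40% at 20 µM, limit read from the data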;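 note: cells challenged with 10 nM apelin-13 agonist together with compound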
APJ antag conf: APJ antagonists blocking beta-arrestin recruitment, confirmation, cell-based, luminescence, single concentration, uHTS hits; 950 compounds, 66% hits; AID 2766, 2010; inhibition, % at 20 µM; antagonist mode; shares compounds with APJ antag; in the data active = inhibition above about 50%
GAA30 counter: GAA30 FXN promoter activators, confirmation, counter-screen for GAA850 frataxin promoter activator project, cell-based, luminescence, HEK293, lucGAA30, triplicate; shares compounds with GAA850 FXN act; HEK293 lucGAA30 FXN promoter luciferase, 24 h; DMSO = 0%, 5 µM ipriflavone = 100%; activation, % at 6 µM; 1,900 compounds, 66% hits; AID 588350, 2011;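 active = mean activation above the mean of solvent-only control wells plus 3 SD, cut at about 22% in these data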;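 note: counterscreen of GAA850 promoter hits where activity marks nonselective or luminescence artifacts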
FXN GAA850 conf: FXN GAA850 promoter activators in reporter cells, confirmation, cell-based, luminescence, HEK293 lucGAA850, triplicate; activation, % at 6 µM; shares compounds with GAA850 FXN act; HEK293 lucGAA850 FXN promoter luciferase reporter, 24 h; 100% = activation by SAHA; 1,900 compounds, 86% hits; AID 588351, 2011;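 active = mean activation above a set limit taken from the primary screen, cut at about 8% in these data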
CXCR6 antag conf: CXCR6 receptor antagonists, confirmation, cell-based, single concentration, beta-arrestin, luminescence | shares compounds with CXCR6 inh | AID 602409, 2012 | 700 compounds, 65% hits | inhibition, % at 20 µM | CHO-K1 CXCR6 PathHunter beta-arrestin;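 active = mean inhibition over four retests above 40%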;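 note: receptor stimulated with 10 nM CXCL16 agonist; beta-galactosidase fragment complementation upon beta-arrestin recruitment to receptor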
Hits are given with their value. A selection: hits, their analogues and other compounds. The true share with any hit is near 2%.

CC(=O)Nc1ccc(S(=O)(=O)NCC(=O)OCC(=O)NCCc2ccccc2)cc1 was read as EBI2 antag inactive, GAA850 FXN act inactive and CXCR6 inh inactive.
For O=C(NC(=S)Nc1ccccc1O)c1cccnc1 the results were CCR6 antagonist 59, APJ ag inactive, EBI2 antag inactive, GAA850 FXN act inactive, CXCR6 inh 42, APJ antag 47, APJ antag conf inactive and CXCR6 antag conf 43.
For O=C(NCc1cccnc1)NC1(C(F)(F)F)Oc2ccc(Cl)cc2O1 (centres undefined) the results were CCR6 antagonist inactive, APJ ag inactive, EBI2 antag inactive, GAA850 FXN act 12, CXCR6 inh inactive, APJ antag inactive, GAA30 counter 26 and FXN GAA850 conf 18.
For O=C1CNC(=S)N1C(CO)c1ccccc1 (centres undefined) the results were CCR6 antagonist inactive, APJ ag inactive, EBI2 antag inactive, GAA850 FXN act inactive, CXCR6 inh inactive and APJ antag inactive.
Cc1ccc(C)c(NC(=O)C2=CCN(S(=O)(=O)c3ccc(F)cc3)CC2)c1 was read as CCR6 antagonist inactive, APJ ag inactive, EBI2 antag inactive, GAA850 FXN act inactive, CXCR6 inh inactive and APJ antag inactive.
Oc1cccc2ccc(/C=C/c3cccs3)nc12 was read as CCR6 antagonist 72, APJ ag inactive, EBI2 antag 40, GAA850 FXN act 11, CXCR6 inh 50, APJ antag 53, APJ antag conf 51, GAA30 counter 35, FXN GAA850 conf 24 and CXCR6 antag conf 51.
Screening COc1cc(C=C2C(=O)c3ccccc3C2=O)cc(OC)c1OC returned CCR6 antagonist inactive, APJ ag inactive, EBI2 antag inactive, GAA850 FXN act inactive, CXCR6 inh inactive and APJ antag inactive.
COc1cc(/C=C/[N+](=O)[O-])ccc1OC(=O)c1cc2ccccc2oc1=O was read as CCR6 antagonist inactive, APJ ag inactive, EBI2 antag inactive, GAA850 FXN act inactive, CXCR6 inh 76.0, APJ antag 45.9, APJ antag conf 91.4 and CXCR6 antag conf 68.8.
Screening CC[C@@]1(C(=O)OC)N[C@H](CN(C)C(=O)Nc2ccc(OC)cc2)[C@@H]2C(=O)N(Cc3ccccc3)C(=O)[C@@H]21 returned CCR6 antagonist inactive, APJ ag inactive, EBI2 antag inactive, GAA850 FXN act 17, CXCR6 inh inactive, APJ antag inactive, GAA30 counter 84 and FXN GAA850 conf 24.
For COc1cc(/C=C/c2ccc3cccc(OC)c3n2)c(OC(C)=O)c([N+](=O)[O-])c1 the results were CCR6 antagonist 52.9, APJ ag inactive, EBI2 antag inactive, GAA850 FXN act inactive, CXCR6 inh 41.0, APJ antag 44.6, APJ antag conf 74.7 and CXCR6 antag conf 43.7.
For OC(COc1ccc(Cl)cc1)CN1CCN(c2ccccc2)CC1 (centres undefined) the results were CCR6 antagonist inactive, APJ ag inactive, EBI2 antag inactive, GAA850 FXN act inactive, CXCR6 inh inactive and APJ antag inactive.
